This is an account of results in PMC4715766 (ACS Chemical Biology, 2015).

The subject of test [1] is NIH-3T3 cell-derived line. The experiment in a line: Ciliogenesis assay. It is filed as cell-based, murine. The following applies: 30 μM; 24 h. Summed up: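 NIH-3T3-derived cells were exposed to the test compound at 30 μM for 24 h, then fixed and immunostained for ARL13B. Primary cilium length was taken as the mean number of ARL13B-positive pixels per cell over at least 6 fields of view, about 800 cells per condition, reported ± s.e.m.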

Test [2] relates to Hh signaling. The experiment in a line: Hh signaling assay. It is filed as cell-based, murine. As to conditions: ShhN-conditioned medium and compound for 30 h.
In test [3] the target is DYNC1H1 (Homo sapiens, UniProt Q14204). The experiment in a line: DYNC1H1 ATPase assay. The test is classed as biochemical. In a few lines: (§1)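 Purified N-terminally SBP- and SNAP-tagged full-length human heavy chains; hydrolysis of γ-32P ATP measured at 37 °C under conditions kept linear from enzyme reaction curves. Single-dose screens used 50 μM in both assays (about 25 nM γ-32P ATP, duplicates), or 50 μM for DYNC1H1 and 15 μM for DYNC2H1 (two experiments). IC50 calculated from dose-response curves run in triplicate.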
Sequence of DYNC1H1 (Q14204 whole entry): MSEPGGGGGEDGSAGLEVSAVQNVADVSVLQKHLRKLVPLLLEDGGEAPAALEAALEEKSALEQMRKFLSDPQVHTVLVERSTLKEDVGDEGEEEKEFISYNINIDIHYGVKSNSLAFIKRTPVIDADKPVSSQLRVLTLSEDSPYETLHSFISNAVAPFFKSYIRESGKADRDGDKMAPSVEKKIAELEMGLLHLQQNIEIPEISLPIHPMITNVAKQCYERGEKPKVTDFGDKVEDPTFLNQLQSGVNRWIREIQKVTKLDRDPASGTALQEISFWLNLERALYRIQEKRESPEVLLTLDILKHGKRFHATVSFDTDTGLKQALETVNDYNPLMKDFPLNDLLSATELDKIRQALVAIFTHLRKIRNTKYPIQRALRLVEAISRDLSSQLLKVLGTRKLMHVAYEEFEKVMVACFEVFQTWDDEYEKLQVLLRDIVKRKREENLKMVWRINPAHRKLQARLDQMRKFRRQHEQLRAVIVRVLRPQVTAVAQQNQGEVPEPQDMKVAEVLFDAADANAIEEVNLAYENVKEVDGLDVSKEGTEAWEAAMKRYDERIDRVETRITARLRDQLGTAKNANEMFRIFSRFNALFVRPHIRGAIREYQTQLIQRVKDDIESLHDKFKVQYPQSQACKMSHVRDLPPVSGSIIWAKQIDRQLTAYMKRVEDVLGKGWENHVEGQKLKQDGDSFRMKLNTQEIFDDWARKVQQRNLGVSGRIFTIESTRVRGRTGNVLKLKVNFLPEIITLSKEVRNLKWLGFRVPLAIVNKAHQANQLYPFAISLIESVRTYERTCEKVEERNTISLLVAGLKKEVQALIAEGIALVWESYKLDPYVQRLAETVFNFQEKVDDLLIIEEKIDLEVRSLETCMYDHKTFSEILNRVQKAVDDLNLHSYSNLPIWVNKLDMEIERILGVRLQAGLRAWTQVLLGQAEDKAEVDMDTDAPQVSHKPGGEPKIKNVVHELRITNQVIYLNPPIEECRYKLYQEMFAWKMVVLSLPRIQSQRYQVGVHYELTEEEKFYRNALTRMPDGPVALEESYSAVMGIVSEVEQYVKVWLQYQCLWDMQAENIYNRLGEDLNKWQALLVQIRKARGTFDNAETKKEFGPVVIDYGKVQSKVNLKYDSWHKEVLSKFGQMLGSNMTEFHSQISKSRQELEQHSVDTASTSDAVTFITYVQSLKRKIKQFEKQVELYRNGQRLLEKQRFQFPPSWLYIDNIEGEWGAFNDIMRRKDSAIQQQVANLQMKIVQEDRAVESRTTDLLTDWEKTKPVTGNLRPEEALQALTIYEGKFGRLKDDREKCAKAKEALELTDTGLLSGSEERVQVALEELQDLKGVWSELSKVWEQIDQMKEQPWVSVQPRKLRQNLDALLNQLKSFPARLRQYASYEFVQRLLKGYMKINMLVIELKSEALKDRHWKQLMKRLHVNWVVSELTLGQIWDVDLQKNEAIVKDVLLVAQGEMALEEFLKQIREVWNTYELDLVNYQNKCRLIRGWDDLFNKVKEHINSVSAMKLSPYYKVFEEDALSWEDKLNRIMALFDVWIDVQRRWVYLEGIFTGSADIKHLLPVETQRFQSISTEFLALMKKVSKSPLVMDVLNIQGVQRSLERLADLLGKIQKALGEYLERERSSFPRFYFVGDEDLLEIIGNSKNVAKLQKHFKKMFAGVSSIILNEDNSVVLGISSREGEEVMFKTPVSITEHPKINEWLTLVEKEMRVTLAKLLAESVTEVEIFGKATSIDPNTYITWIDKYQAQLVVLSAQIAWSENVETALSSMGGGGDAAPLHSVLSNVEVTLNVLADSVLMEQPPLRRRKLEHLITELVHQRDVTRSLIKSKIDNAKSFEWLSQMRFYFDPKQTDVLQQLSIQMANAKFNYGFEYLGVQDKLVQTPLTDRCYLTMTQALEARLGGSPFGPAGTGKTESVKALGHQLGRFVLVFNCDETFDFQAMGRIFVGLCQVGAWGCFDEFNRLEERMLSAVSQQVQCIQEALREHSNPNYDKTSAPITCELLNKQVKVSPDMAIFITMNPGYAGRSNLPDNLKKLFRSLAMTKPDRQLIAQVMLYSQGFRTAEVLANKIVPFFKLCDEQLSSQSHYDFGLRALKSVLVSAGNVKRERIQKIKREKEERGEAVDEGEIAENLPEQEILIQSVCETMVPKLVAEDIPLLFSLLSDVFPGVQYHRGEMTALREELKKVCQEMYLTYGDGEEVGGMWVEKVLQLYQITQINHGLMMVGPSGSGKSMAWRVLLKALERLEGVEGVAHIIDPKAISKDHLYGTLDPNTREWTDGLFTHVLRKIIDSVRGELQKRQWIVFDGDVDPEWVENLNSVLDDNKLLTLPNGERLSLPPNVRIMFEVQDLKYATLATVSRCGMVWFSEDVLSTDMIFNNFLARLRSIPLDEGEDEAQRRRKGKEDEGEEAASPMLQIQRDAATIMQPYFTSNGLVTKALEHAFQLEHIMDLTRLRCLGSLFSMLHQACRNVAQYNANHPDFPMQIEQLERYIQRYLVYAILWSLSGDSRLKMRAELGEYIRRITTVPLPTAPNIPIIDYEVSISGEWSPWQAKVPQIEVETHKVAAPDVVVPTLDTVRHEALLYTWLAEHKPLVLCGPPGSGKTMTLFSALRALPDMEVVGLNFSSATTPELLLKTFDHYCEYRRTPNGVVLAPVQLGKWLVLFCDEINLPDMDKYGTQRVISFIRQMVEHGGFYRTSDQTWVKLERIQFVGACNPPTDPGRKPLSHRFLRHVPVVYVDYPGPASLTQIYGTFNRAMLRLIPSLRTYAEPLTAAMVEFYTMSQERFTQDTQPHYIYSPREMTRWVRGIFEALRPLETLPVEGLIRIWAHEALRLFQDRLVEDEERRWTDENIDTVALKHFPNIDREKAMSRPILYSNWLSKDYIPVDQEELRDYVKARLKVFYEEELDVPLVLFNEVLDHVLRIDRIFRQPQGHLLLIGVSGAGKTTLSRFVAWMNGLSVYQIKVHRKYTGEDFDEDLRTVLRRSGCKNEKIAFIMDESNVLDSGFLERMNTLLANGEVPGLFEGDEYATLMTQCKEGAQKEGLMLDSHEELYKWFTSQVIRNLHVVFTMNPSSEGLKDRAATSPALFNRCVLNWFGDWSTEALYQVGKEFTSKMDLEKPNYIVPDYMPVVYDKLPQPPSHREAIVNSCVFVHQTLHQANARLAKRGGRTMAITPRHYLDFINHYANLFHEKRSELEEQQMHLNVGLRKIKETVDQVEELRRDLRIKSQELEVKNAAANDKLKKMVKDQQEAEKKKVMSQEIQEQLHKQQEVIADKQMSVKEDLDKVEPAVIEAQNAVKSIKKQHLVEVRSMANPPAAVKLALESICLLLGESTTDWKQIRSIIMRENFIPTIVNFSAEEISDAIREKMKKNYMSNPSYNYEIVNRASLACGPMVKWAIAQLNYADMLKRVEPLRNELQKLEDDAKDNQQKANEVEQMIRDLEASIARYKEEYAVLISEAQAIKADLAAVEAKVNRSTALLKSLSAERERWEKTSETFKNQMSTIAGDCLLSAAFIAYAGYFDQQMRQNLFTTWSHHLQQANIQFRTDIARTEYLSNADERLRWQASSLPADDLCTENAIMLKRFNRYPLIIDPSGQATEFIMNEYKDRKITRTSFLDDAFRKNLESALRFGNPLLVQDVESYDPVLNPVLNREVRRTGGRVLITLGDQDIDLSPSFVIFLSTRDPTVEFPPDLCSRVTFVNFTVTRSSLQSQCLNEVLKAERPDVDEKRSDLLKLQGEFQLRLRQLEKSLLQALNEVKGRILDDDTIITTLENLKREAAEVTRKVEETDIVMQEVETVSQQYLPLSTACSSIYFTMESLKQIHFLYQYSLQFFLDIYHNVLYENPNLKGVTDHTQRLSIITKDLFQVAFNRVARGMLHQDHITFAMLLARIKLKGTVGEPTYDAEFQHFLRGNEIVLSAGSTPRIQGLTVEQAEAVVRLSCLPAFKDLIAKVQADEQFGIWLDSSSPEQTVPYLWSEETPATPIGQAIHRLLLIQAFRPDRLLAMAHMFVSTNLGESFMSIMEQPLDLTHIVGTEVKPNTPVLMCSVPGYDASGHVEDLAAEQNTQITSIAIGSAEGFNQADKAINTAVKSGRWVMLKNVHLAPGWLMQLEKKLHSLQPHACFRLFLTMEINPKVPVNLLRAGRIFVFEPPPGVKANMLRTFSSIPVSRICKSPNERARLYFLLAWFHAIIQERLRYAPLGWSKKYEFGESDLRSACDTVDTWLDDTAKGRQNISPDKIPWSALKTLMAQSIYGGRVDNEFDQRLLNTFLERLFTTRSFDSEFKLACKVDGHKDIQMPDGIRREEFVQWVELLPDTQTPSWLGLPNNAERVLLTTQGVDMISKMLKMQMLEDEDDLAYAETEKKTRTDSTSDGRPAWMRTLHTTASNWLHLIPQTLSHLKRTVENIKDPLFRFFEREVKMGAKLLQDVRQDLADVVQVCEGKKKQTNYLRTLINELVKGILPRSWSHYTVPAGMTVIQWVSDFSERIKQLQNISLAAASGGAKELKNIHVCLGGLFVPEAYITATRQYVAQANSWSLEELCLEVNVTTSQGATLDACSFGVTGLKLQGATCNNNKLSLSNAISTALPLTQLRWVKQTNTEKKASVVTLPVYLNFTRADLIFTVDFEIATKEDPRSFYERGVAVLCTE

The target in test [4] is DYNC2H1 (Homo sapiens, UniProt Q8NCM8). The experiment in a line: DYNC2H1 ATPase assay. The test is classed as biochemical. In a few lines: as §1
Test [5] relates to IMCD3 cells. The experiment in a line: Real-time imaging of mNeonGreen-IFT88 movement. It is filed as cell-based, murine. The following applies: 15 μM. In a few lines: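 Live IMCD3 cells expressing mNeonGreen-IFT88 were given 15 μM test compound or DMSO for 3 min and imaged in real time. Foci were tracked and classed as anterograde, retrograde or immobile, and their mean velocity and frequency were quantified from at least seven cilia across three independent experiments (± s.e.m.; P < 0.05 or 0.01).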

A value given as a limit tells only on which side of the number the result lay.

Usually IC50 stands for the midpoint of a concentration-inhibition curve. A lower IC50 goes with inhibition by little substance. `CC(C)Oc1ccc2c(c1)NC(=C(C#N)C(=O)c1ccc(Cl)cc1Cl)NC2=O` [analog 18]: the “inhibition of ciliogenesis / primary cilium length” value in test [1] is “Inhibition of ciliogenesis”. In test [2], the “inhibition of Hh signaling” value was “Dose-dependent inhibition of Hh signaling”. Also, the figures for the IC50 in test [3] and in test [4] were 130 µM and 21 µM, respectively.
In the case of `Cc1ccc(COc2ccc3c(c2)NC(=C(C#N)C(=O)c2ccc(Cl)cc2Cl)NC3=O)cc1` [analog 37], the “time to disruption of ciliary transport” value in test [5] was at most 3 min.
